Tests used:
[1] = molecular target: T1, Polyunsaturated fatty acid 5-lipoxygenase (Rattus norvegicus, UniProt P12527); assay: Ability to inhibit 5-lipoxygenase by using a crude preparation of the cytosolic enzyme from the rat basophilic leukemia (RBL-1) cell line; format: cell-based
T1 sequence (P12527 whole entry): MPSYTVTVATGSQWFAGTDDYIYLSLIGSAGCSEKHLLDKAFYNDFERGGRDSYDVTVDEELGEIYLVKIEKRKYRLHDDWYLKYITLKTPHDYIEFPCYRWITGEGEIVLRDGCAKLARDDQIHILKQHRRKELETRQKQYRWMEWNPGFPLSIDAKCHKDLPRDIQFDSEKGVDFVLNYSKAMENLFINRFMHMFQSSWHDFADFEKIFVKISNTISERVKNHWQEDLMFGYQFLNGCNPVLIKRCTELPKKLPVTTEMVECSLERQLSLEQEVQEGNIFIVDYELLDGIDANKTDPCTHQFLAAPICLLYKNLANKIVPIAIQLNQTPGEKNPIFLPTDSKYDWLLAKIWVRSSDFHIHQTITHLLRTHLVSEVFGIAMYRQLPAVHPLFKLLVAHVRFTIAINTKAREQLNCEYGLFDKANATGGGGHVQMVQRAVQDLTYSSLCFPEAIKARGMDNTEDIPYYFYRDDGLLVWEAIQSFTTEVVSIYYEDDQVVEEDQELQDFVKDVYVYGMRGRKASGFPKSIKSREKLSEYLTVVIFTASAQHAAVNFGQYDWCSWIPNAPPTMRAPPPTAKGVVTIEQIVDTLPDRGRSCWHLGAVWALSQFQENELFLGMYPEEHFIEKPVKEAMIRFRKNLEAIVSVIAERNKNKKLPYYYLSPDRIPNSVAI
In short: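 Crude cytosolic enzyme (supernatant) from RBL-1 cells, amount giving net 3300–3800 dpm 5-HETE (9–20 μg cell protein/assay). Enzyme is preincubated 5 min at 37 °C, pH 7.0, with compound (in 5% DMSO/Tris pH 8.5) in phosphate buffer with EDTA, gelatin, glutathione, CaCl2 and 0.012 mM indomethacin. Reaction is started with 0.042 mM final [14C]arachidonic acid and stopped by freezing after 2 min.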

[2] = test system: Mus musculus; assay: Effective dose to inhibit 50% of mouse arachidonic acid induced ear edema assay; format: functional
In short: (§1)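 Groups of 10 male CF1 mice (18–20 g). Compound in acetone is applied topically to both ears just before 1 mg arachidonic acid in acetone is applied to one ear; the other ear serves as control. Mice are killed 60 min later and 6-mm ear punches weighed; swelling is the weight difference. %Inhibition = [(C−T)/C]×100, with Student's t test.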

[3] = test system: Mus musculus; assay: Percentage inhibition of the mouse arachidonic acid induced ear edema assay (AA) at a dose of 100 ug/ear; format: functional; in short: as §1
[4] = molecular target: T2, Cyclooxygenase (Bos taurus, UniProt O62664+O62698); assay: In vitro inhibition of Prostaglandin G/H synthase in BSV cell line.; format: cell-based
T2 sequence (O62664 whole entry): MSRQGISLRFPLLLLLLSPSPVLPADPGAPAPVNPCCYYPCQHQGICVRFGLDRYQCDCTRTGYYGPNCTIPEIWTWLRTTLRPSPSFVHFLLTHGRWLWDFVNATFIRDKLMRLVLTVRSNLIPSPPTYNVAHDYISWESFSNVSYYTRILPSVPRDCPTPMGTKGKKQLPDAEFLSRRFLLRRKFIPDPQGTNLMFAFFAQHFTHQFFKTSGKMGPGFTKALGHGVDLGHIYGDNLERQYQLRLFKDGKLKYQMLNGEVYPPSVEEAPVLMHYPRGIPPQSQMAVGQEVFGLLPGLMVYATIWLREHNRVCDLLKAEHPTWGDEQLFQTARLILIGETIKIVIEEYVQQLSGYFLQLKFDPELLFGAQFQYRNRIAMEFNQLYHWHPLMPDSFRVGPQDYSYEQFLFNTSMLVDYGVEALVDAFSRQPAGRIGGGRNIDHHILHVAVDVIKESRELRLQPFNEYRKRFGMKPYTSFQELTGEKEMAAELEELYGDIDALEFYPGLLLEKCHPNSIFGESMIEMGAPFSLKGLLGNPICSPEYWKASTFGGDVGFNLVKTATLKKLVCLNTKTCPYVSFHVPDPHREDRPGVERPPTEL
T2 sequence (O62698 whole entry): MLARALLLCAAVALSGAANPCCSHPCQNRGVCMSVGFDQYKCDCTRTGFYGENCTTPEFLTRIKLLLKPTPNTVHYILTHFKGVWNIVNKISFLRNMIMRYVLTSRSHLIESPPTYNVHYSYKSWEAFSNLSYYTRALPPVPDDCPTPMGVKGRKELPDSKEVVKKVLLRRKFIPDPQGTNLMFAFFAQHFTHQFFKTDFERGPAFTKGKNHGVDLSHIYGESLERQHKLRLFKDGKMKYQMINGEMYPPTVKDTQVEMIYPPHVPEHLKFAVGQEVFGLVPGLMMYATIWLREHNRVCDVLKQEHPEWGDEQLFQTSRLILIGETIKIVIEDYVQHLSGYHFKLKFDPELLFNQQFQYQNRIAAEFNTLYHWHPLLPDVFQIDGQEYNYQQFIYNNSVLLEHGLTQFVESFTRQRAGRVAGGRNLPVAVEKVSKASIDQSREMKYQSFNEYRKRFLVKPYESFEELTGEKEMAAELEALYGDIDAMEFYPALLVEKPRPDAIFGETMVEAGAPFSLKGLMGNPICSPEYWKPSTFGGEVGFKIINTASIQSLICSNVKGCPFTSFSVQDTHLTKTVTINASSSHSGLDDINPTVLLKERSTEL

[5] = molecular target: Cyclooxygenase (Bos taurus) (UniProt O62664+O62698); assay: Ability to inhibit Prostaglandin G/H synthase by using the bovine seminal vesicle enzyme assay on BSV cell line at a concentration of 75 uM; format: tissue-based
In short: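 Bovine seminal vesicle cyclooxygenase (40 μg) with Tris pH 8.5 and cofactors (glutathione, epinephrine, EDTA) is chilled on ice. Compound in DMSO diluted with Tris is added, then preincubated 2 min at 37 °C. [14C]arachidonic acid (0.2 μCi/mL in 0.1 mM sodium arachidonate) is added and the reaction runs 10 min. Duplicates are run; values are the percent inhibition at the concentration shown.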

[6] = molecular target: T3, Polyunsaturated fatty acid 5-lipoxygenase (Rattus norvegicus) (UniProt P12527); assay: Ability to inhibit 5-lipoxygenase by using a crude preparation of the cytosolic enzyme from the rat basophilic leukemia (RBL-1) cell line at a concentration of 25 uM; format: cell-based
T3 sequence (whole entry): T1 sequence (P12527 whole entry)

[7] = test system: Mus musculus; assay: percentage inhibition of the mouse arachidonic acid induced ear edema assay (AA) (Dose is 100 ug/ear); format: functional; in short: as §1

Structure (SMILES): C=CCc1ccc2ccccc2c1O
- IC50 [1]: 0.056 µM
- ED50 [2]: 4.4 ug ear-1
- Inhibition [3]: 91%
- IC50 [4]: 18 µM

Structure (SMILES): Oc1ccccc1Cc1ccccc1
- IC50 [1]: 63 µM
- Inhibition [3]: 32%
- inhibition [5]: 22%

Structure (SMILES): Oc1c(Cc2ccccc2)ccc2ccccc12
- IC50 [1]: 0.019 µM
- ED50 [2]: 9.4 ug ear-1
- Inhibition [3]: 82%
- IC50 [4]: 3.4 µM

Structure (SMILES): CCOC(=O)CCCCc1ccc2ccccc2c1O
- IC50 [1]: 0.011 µM
- ED50 [2]: 40 ug ear-1
- Inhibition [3]: 74%
- IC50 [4]: 18 µM

Structure (SMILES): COc1ccc2c(c1)c(CC(=O)O)c(C)n2C(=O)c1ccc(Cl)cc1 [INDOMETHACIN]
- inhibition [6]: 47%
- ED50 [2]: 780 ug ear-1
- Inhibition [3]: 20%

Structure (SMILES): COc1c(OC)c(OC(C)=O)c2cc(Cl)ccc2c1OC(C)=O [LONAPALENE]
- IC50 [1]: 0.7 µM
- ED50 [2]: 100 ug ear-1
- Inhibition [3]: 50%
- inhibition [5]: 0%

Structure (SMILES): Oc1ccc2ccccc2c1Cc1ccccc1
- IC50 [1]: 3.9 µM
- Inhibition [7]: 23%
- IC50 [4]: 16 µM

Structure (SMILES): CCOC(=O)CCC/C(=N\O)c1ccc2ccccc2c1O
- IC50 [1]: 2.7 µM
- Inhibition [3]: 29%
- inhibition [5]: 27%

Structure (SMILES): O=C1CCN(c2ccccc2)N1 [PHENIDONE]
- ED50 [2]: 41 ug ear-1
- Inhibition [3]: 58%
- inhibition [5]: 31%

Structure (SMILES): O=C(O)c1c(Cc2ccccc2)ccc2ccccc12
- inhibition [6]: 2%
- Inhibition [3]: 0%
- inhibition [5]: 15%

Structure (SMILES): OCc1ccccc1/C=C/Cc1cc2c(cc1O)CCO2
- IC50 [1]: 0.25 µM
- ED50 [2]: 55 ug ear-1
- Inhibition [3]: 52%
- IC50 [4]: 57 µM

Structure (SMILES): O=C(c1ccccc1)c1ccc2ccccc2c1O
- IC50 [1]: 20 µM
- Inhibition [3]: 30%
- inhibition [5]: 26%

Structure (SMILES): O=C1C=C(Cc2ccccc2)C(=O)c2ccccc21
- IC50 [1]: 0.29 µM
- Inhibition [3]: 59%
- inhibition [5]: 16%

Structure (SMILES): COc1c(Cc2ccccc2)ccc2ccccc12
- IC50 [1]: 55 µM
- Inhibition [3]: 5%
- inhibition [5]: 0%

Structure (SMILES): CC(=O)Nc1c(Cc2ccccc2)ccc2ccccc12
- inhibition [6]: 13%
- Inhibition [3]: 8%

Structure (SMILES): OCCOc1c(Cc2ccccc2)ccc2ccccc12
- IC50 [1]: 40 µM
- Inhibition [3]: 12%
- inhibition [5]: 28%

Structure (SMILES): CCOC(=O)CCCC(=O)c1ccc2ccccc2c1O
- inhibition [6]: 23%
- Inhibition [3]: 13%
- inhibition [5]: 12%

Structure (SMILES): CCOC(=O)c1ccc2ccccc2c1O
- IC50 [1]: 25 µM
- Inhibition [3]: 0%
- inhibition [5]: 0%
